B1: tRNA (parent)
chain: GUUCCGUUGGCGUAAUGGUAACGCGUCUCCCUCCUAAGGAGAAGACUGCGGGUUCGAGUCCCGUACGGAACG

For 38 variants, yeast fitness results are on record in the RNAGym collection of RNA variant scans (doi:10.1126/science.aae0568).

Fewer inactive variants are shown than the library holds.

In this series the parent is B1. The experiment in a line: yeast fitness relative to wild type (ratio to wild type); higher = fitter; tRNA-Arg(CCU), competitive growth, 37 C, YPD. In outline: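 Genotype frequency changes were the basis for Darwinian fitness relative to wild type. The frequencies came from 100-nucleotide paired-end sequencing of gene amplicons from the start population and each end population of pooled yeast strains with tRNA-Arg(CCU) gene variants at the native locus. Competition ran in YPD at 37°C for 24 hours in six replicates, genotypes needed ≥ 100 starting reads, and estimates < 0.5 were set to 0.5.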
With GUUCCGUUGGCGUAAUGGUAACGCGUAUCCCUCCUAGGGAGAAGACUGCGGGAUCGAGUCCCGUACGGAACG [C27A A37G U53A], the yeast fitness is at most 0.5.

In the case of GUUCCGUUGGCGUAAUGGUAACGCGGCUCCCUCCUAAGGAGAAGACUGCGCGUUCGACUCCCGUACGGAACG [U26G G51C G58C], the yeast fitness was found to be 0.54.

For GUUCCGUUGGCGUAAUGGUAACGCGUAUCCCUCCUACGGAGAAGACUGCGGGUUCGAGUCCGGUACGGAACG [C27A A37C C62G], the yeast fitness was at most 0.5.

For GUUCCGUUGGCGUAAUGGUAACGCGGCUCCCUCCUAAGGAGAAGACUGCGGGUUCGAGCCCCGUACGGAACG [U26G U59C], the yeast fitness amounted to 0.936.

Turning to GUUCCGUUGGCGUAAUGGUAACGCGUAUCCCUCCUGAGGAGAAGACUGCGGGUUCGAGUCCCGUACGAAACG [C27A A36G G68A], the yeast fitness was at most 0.5.

Regarding GUUCCGUUGGCGUAAUGGUAACGCGUAUCCCUCCUGAGGAGAAGACUGCGGGUUCGGGUCCCGUACGGAACG [C27A A36G A57G], the yeast fitness was at most 0.5.

In the case of GUUCCGUUGGCGUAAUGGUAACGCGGCUCCCUCCUAAGGAGAAGACUGCGGGUUCGAGUCCCGUACGAAACG [U26G G68A], the yeast fitness was 0.824.

On to GUUCCGUUGGCGUAAUGGUAACGCGGCUCCCUCCUAAGGAGAAGACUGCGGGUUCGAGUCCCGUACGCAACG [U26G G68C], for which the yeast fitness came out at 0.596.

Take GUUCCGUUGGCGUAAUGGUAACGCGUAUCCCUCCUACGGAGAAGACUGCGGGUUGGAGUCCCGUACGGAACG [C27A A37C C55G]: the yeast fitness is at most 0.5.

In the case of GUUCCGUUGGCGUAAUGGUAACGCGGCUCCCUCCUAAGGAGAAGACCGCGAGUUCGAGUCCCGUACGGAACG [U26G U47C G51A], the yeast fitness worked out at 0.559.

Turning to GUUCCGUUGGCGUAAUGGUAACGCGGCUCCCUCCUAAGGAGAAGACUGCCGGUUCGAGUCCCGUAUGGAACG [U26G G50C C66U], the yeast fitness was at most 0.5.

With GUUCCGUUGGCGUAAUGGUAACGCGGCUCCCUCCUAAGGAGAAGACUGCGGGUUCGAGUCCCAUACGGAACG [U26G G63A], the yeast fitness came to 0.919.

With GUUCCGUUGGCGUAAUGGUAACGCGUAUCCCUCCUACGGAGAAAACUGCGGGGUCGAGUCCCGUACGGAACG [C27A A37C G44A U53G], the yeast fitness was at most 0.5.

As for GUUCCGUUGGCGUAAUGGUAACGCGUAUCCCUCCUAAGGCGAAGUCUGCGGGUUCGUGUCCCGUACGGAACG [C27A A40C A45U A57U], the yeast fitness is at most 0.5.

As for GUUCCGUUGGCGUAAUGGUAACGCGUAUCCCUCCUGAGGAGAAGACUGCGGGUUCGAGUCGCGUAUGGUACG [C27A A36G C61G C66U A69U], the yeast fitness is at most 0.5.

For GUUCCGUUGGCGUAAUGGUAACGCGGCUCCCUCCUAAGGAGAAGACUGCGGGAUUGAGUCACGUACGGAACG [U26G U53A C55U C61A], the yeast fitness was at most 0.5.

On to GUUCCGUUGGCGUAAUGGUAACGCGGCACCCUCCUAAGGAGAAGCCUGCGGGUUCGAGUCCCGUACGGAACG [U26G U28A A45C], for which the yeast fitness was at most 0.5.

In the case of GUUCCGUUGGCGUAAUGGUAACGCGGCUCCCUCCUAAGCAGAAGGCUGCGGGUUCGCGUCGCGUACGGAACG [U26G G39C A45G A57C C61G], the yeast fitness came out at 0.592.

GUUCCGUUGGCGUAAUGGUAACGCGUAUCCCUCCUAAGGAGAAGACUGCGGGUUCGAGUCCCGUACGGAACG [C27A]: the yeast fitness amounted to 0.997.

For GUUCCGUUGGCGUAAUGGUAACGCGGCUCCCUCCUAAGGAGAAGACAGCGGGUUCGAGUCCCGUACGGAACG [U26G U47A], the yeast fitness stood at 0.811.

As to GUUCCGUUGGCGUAAUGGUAACGCGUAUCCCUCCUGAGGAGAAGACUGCGGGUUCGAGUCUCGUACGGAACG [C27A A36G C61U], the yeast fitness is at most 0.5.

As to GUUCCGUUGGCGUAAUGGUAACGCGGCUCCCUCCUAAGGAGAAGACUGCGGGAUCCAGUCCCAUACGGAACG [U26G U53A G56C G63A], the yeast fitness was at most 0.5.

Regarding GUUCCGUUGGCGUAAUGGUAACGCGUAUCCCUCCUAUGGAGAAGACUGCGGGUUCGAGUCUCGUACGGAACG [C27A A37U C61U], the yeast fitness is at most 0.5.

Consider GUUCCGUUGGCGUAAUGGUAACGCGUAUCCCUCCUAGGCAGAAGACUGCGGGUUUGAGUCCCGUCCGGAACG [C27A A37G G39C C55U A65C], for which the yeast fitness was at most 0.5.

Consider GUUCCGUUGGCGUAAUGGUAACGCGGCUCCCUCCUAAGGAGAAGACUGCGGGUUCAAGUCCCGUACGGAACG [U26G G56A], for which the yeast fitness is 0.919.

Regarding GUUCCGUUGGCGUAAUGGUAACGCGGCUCCCUCCUAAGGAGAAGACUGCGAGUUCGAGUCCCGUGCGGAACG [U26G G51A A65G], the yeast fitness turned out to be 0.599.

As to GUUCCGUUGGCGUAAUGGUAACGCGUAUCCCUCCUACGGAGAAGACUGCGGGUUCGAGUCCCGUACGAAACG [C27A A37C G68A], the yeast fitness was at most 0.5.

Take GUUCCGUUGGCGUAAUGGUAACGCGUAUCCCUCCUGAGGAGAAGACUGUGGGUUCGAGUCCCGUACGGAUCG [C27A A36G C49U A70U]: the yeast fitness is at most 0.5.

For the variant GUUCCGUUGGCGUAAUGGUAACGCGUAUCCCUCCUGAGGAGAGGACUGCGGGUUUGAGUUCCGUACGGAACG [C27A A36G A43G C55U C60U], the yeast fitness was at most 0.5.

Take GUUCCGUUGGCGUAAUGGUAACGCGGCUCCCUCCCAAGGAGAAGACUGCGGGUUCGAGUCCCAUACGGAGCG [U26G U35C G63A A70G]: the yeast fitness was at most 0.5.

Consider GUUCCGUUGGCGUAAUGGUAACGCGGCUCCCUCCUAAGGAGAAGACUGCGAGUUCGAGUCCCGUACGGAACG [U26G G51A], for which the yeast fitness worked out at 0.598.

Turning to GUUCCGUUGGCGUAAUGGUAACGCGGCUCCCUCCUAAGGAGAAGACUACGGGUUCGAGUCUCGUACGGAACG [U26G G48A C61U], the yeast fitness came out at 0.94.

GUUCCGUUGGCGUAAUGGUAACGCGGCUCCCUCCUAAGGAGAAGACUGCGGGUUCGAGUCCGGUACGGAACG [U26G C62G]: the yeast fitness turned out to be 0.755.

Consider GUUCCGUUGGCGUAAUGGUAACGCGGCUCCCUCCUAAGGAGAAGACUGCGGGUUCGAGUCCUGUACGGAACG [U26G C62U], for which the yeast fitness was 0.842.

For GUUCCGUUGGCGUAAUGGUAACGCGUAUCCCUCCUGGGGAGAAGACUGCGGGUUCGAGUCCCGUACGGAUCG [C27A A36G A37G A70U], the yeast fitness was at most 0.5.

As for GUUCCGUUGGCGUAAUGGUAACGCGGCUCCCUCCUAAGGAGAAGACUGCGGAUUCGAGUCCCGUACGUAACG [U26G G52A G68U], the yeast fitness is at most 0.5.

For the variant GUUCCGUUGGCGUAAUGGUAACGCGUAUCCCUCCUGAGGAGAAGACUGCGGGUUCGAGUCCCGUACGGAACG [C27A A36G], the yeast fitness worked out at 0.761.

As for GUUCCGUUGGCGUAAUGGUAACGCGGCUCCCUCCUAAGGAGAAGACUGCGGGUUCGAGUCCCGCACGGAACG [U26G U64C], the yeast fitness was found to be 0.878.
